What was measured:
P388 [1] = assay: In vivo antineoplastic activity against P388 leukemia; assay type: functional, Mus musculus
Procedure, shortened: (§1)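 Murine P388 lymphocytic leukemia screen, with tumor implanted ip and drug given ip. Response is %T/C = (median survival of treated / median survival of control) × 100, reported at the optimal dose per dose in mg/kg. Mitomycin C was run concurrently. MED is the lowest mg/kg per dose that reaches the criterion %T/C.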

P388 [2] = assay: In vivo antineoplastic activity of mitomycin C sample run concurrently against P388 leukemia screen (optimal dosage); assay type: functional, Mus musculus; procedure, shortened: as §1
P388 [3] = assay: In vivo antineoplastic activity against P388 leukemia screen inoculated intraperitoneally expressed as minimum effective dose; assay type: functional; details: Mus musculus, P388, ip; read-out: MED; procedure, shortened: as §1
B16 [4] = assay: In vivo antineoplastic activity of mitomycin C sample run concurrently against B16 melanoma screen (optimal dosage); assay type: functional, Mus musculus
Procedure, shortened: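 Murine B16 melanoma test, with tumor implanted sc and treatment given iv. Activity is %T/C = (median survival of treated / median survival of untreated control) × 100, reported at the optimal dose in mg/kg per dose. A mitomycin C sample was run alongside. MED is the minimum mg/kg per dose meeting the activity criterion for %T/C.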

B16 [5] = assay: In vivo antineoplastic activity against B16 melanoma screen inoculated subcutaneously expressed as minimum effective dose
B16 [6] = assay: In vivo antineoplastic activity against B16 melanoma screen inoculated subcutaneously. Value in parenthesis indicates the optimal dosage
B16 [7] = assay: In vivo antineoplastic activity against B16 melanoma screen inoculated intraperitoneally expressed as minimum effective dose; assay type: functional, Mus musculus
B16 [8] = assay: In vivo antineoplastic activity against B16 melanoma screen inoculated intraperitoneally. Value in parenthesis indicates the optimal dosage; assay type: functional, Mus musculus

Work on `CO[C@@]12[C@H](COC(N)=O)C3=C(C(=O)C(C)=C(N)C3=O)N1C[C@H]1[C@H]2N1/C(S)=N\c1ccccc1` yielded a T/C (P388 [1]) of 127%, a T/C (P388 [2]) of 200% and a minimal effective dose (P388 [3]) of 2.56 mg/kg.

In the case of `COC(=O)N1[C@H]2CN3C4=C(C(=O)C(N)=C(C)C4=O)[C@@H](COC(N)=O)[C@@]3(OC)[C@@H]21`, the T/C (B16 [4]) is reported as 147%, the T/C (P388 [1]) is reported as 194% and the T/C (P388 [2]) is reported as 275%. For the same compound, the minimal effective dose (P388 [3]) was 3.2 mg/kg, the MED (B16 [5]) was 6.4 and the T/C (B16 [6]) was 165%.

`CNC(=O)N1[C@H]2CN3C4=C(C(=O)C(N)=C(C)C4=O)[C@@H](COC(N)=O)[C@@]3(OC)[C@@H]21` was tested, and the T/C (P388 [1]) was 121% and the T/C (P388 [2]) was 142%.

With `CO[C@@]12[C@H](COC(N)=O)C3=C(C(=O)C(C)=C(N)C3=O)N1C[C@H]1[C@H]2N1C(=S)SC` the T/C (P388 [1]) was 122% and the T/C (P388 [2]) was over 333%.

With `CNC(=S)N1[C@H]2CN3C4=C(C(=O)C(N)=C(C)C4=O)[C@@H](COC(N)=O)[C@@]3(OC)[C@@H]21` the T/C (P388 [1]) was 95% and the T/C (P388 [2]) was 152%.

`CO[C@@]12[C@H](COC(N)=O)C3=C(C(=O)C(C)=C(N)C3=O)N1C[C@H]1[C@H]2N1C(=O)Nc1ccccc1` showed a T/C (P388 [1]) of 116% and a T/C (P388 [2]) of 142%.

With `CO[C@@]12[C@H](COC(N)=O)C3=C(C(=O)C(C)=C(N)C3=O)N1C[C@H]1[C@H]2N1C(=S)Sc1ccccc1` the T/C (P388 [1]) was 167%, the T/C (P388 [2]) was 172% and the minimal effective dose (P388 [3]) was 12.8 mg/kg.

Compound `CO[C@@]12[C@H](COC(N)=O)C3=C(C(=O)C(C)=C(N)C3=O)N1C[C@H]1[C@H]2N1C(=O)Sc1ccccc1` has a T/C (B16 [4]) of 147%, a T/C (P388 [1]) of 200% and a T/C (P388 [2]) of 275%. The minimal effective dose (P388 [3]) was 1.6 mg/kg, the MED (B16 [5]) was 1.6 and the T/C (B16 [6]) was 156%.

`CO[C@@]12[C@H](COC(N)=O)C3=C(C(=O)C(C)=C(N)C3=O)N1C[C@H]1[C@H]2N1C(=S)Oc1ccccc1` showed a T/C (P388 [1]) of 162%, a T/C (P388 [2]) of 152% and a minimal effective dose (P388 [3]) of 51.2 mg/kg.

`CO[C@@]12[C@H](COC(N)=O)C3=C(C(=O)C(C)=C(N)C3=O)N1C[C@H]1[C@H]2N1C(=O)Oc1ccccc1` gave an MED (B16 [7]) of 3.2, a T/C (B16 [8]) of 165% and a T/C (B16 [4]) of 147%. The T/C (P388 [1]) was 194%, the T/C (P388 [2]) was 275% and the minimal effective dose (P388 [3]) was 1.6 mg/kg.

With `CO[C@@]12[C@H](COC(N)=O)C3=C(C(=O)C(C)=C(N)C3=O)N1C[C@H]1[C@H]2N1C(=O)SC` the T/C (P388 [1]) was 132%, the T/C (P388 [2]) was 142% and the minimal effective dose (P388 [3]) was 12.8 mg/kg.
